Screening data from PubChem BioAssay.
GPR7 antagonist: GPR7 receptor antagonists, primary screen, cell-based, fluorescence, single concentration | Neuropeptides B/W receptor type 1 (Homo sapiens), P48145 | GPR7-expressing cells, fluorescence antagonist assay | inhibition, % at 4.4 µM | 290,000 tested, 1.1% active; in the data active = inhibition above about 16%, passing the limit was not always enough;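 also: cells stimulated with the agonist NPW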
TAAR1 antagonist: human TAAR1 antagonists, primary screen, Fluo-8 calcium fluorescence, CHO RD-HGA16 cells | Trace amine-associated receptor 1 (Homo sapiens), Q96RJ0 | inhibition, % at 3 µM | antagonist | AID 624466, 2012 | 360,000 tested, 1.5% active;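 active = inhibition above a per-plate cutoff, the mean inhibition of test compounds on that plate plus 3 SD, cut at about 49% in these data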
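Material: RD-HGA16 CHO cells with stable hTAAR1 and Gα16; Dosing: single nominal final test compound concentration of 3 µM; Schedule: seeding 17-24 h prior, 75-min 37 °C, 30-min RT dye loading; Detection: kinetic Fluo-8 calcium fluorescence measurement; Measure: % inhibition from peak post-agonist over basal fluorescence ratio; Benchmarks: vehicle and agonist controls.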
OX1R antag-1: OX1R (HCRTR1) antagonists, primary screen, fluorescence, CHO/OX1R cells, Fluo-8 calcium, orexin A. Fluo-8 calcium fluorescence. Orexin/Hypocretin receptor type 1 (Homo sapiens), O43613. 330,000 tested, 0.43% active. inhibition, % at 5 µM;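 active = inhibition above its plate's threshold, mean inhibition of all tested compounds on the plate plus 3 SD, cut at about 37% in these data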
Target sequence (O43613 whole entry, looked up): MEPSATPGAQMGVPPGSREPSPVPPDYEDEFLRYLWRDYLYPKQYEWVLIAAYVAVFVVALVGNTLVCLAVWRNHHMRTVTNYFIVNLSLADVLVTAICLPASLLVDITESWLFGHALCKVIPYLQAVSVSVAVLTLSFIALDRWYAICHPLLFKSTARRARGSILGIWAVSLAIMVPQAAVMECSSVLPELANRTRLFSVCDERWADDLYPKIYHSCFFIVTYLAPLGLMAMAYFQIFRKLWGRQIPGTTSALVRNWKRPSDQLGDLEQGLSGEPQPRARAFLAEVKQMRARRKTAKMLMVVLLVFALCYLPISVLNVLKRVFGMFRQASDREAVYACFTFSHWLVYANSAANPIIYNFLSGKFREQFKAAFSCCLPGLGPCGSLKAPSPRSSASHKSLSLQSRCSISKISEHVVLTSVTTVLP
CHO parental Ca: ATP-evoked calcium signal inhibitors, parental CHO, primary screen, counter-screen for OX1R antagonist project, cell-based, fluorescence, Fluo-8 calcium dye. parental CHO-K1, ATP-induced calcium, Fluo-8 fluorescence. inhibition, % at 5.6 µM. 330,000 tested, 0.63% active. AID 463079, 2010;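 active = inhibition above that plate's mean sample inhibition plus 3 SD, cut at about 26% in these data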
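material = parental CHO cells | also added = ATP as calcium-mobilizing challenge | dosing = single point at 5.6 µM | detection = intracellular calcium via Fluo-8 no-wash fluorescent dye | read-out = % inhibition | benchmarks = low control ATP plus DMSO, high control DMSO only | repeats = one well per compound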
OX1R antag-2: antagonists of human orexin 1 receptor (OX1R). OX1R-expressing cells, FRET antagonist read-out. inhibition, % at 6.6 µM. 330,000 tested, 1.8% active. AID 485270, 2010; in the data active = inhibition mostly above about 38%, no sharp cut-off; inactive = mostly below about 40%
TAAR1 ag: human TAAR1 agonists, primary screen, Fluo-8 calcium fluorescence, CHO RD-HGA16 cells | vehicle wells 0%, saturating PEA agonist 100% | activation, % at 3 µM | 360,000 tested, 0.99% active;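 active = activation above the mean activation of all test compounds in the run plus 3 SD, cut at about 38% in these data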
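Signal – calcium-sensitive Fluo-8 signal, excitation 470-495, emission 515-575 nm · System – RD-HGA16 (CHO) cells co-expressing Gα16 and hTAAR1 · Incubation – 17-24 h seeding, 75 min 37 °C dye, 30 min RT · Compound dosing – 3 µM single concentration · Repeats – no replicates (n 1)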
TAAR1 ag conf: human TAAR1 agonists, retest of hits, confirmation, Fluo-8 calcium fluorescence, CHO RD-HGA16 cells; shares compounds with TAAR1 ag; scaled: DMSO 0%, maximal phenethylamine 100%; 2,400 tested, 82% active; activation, % at 3 µM; AID 651783, 2012;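 active = activation above a cutoff set at the run's mean compound activation plus 3 SD, cut at about 39% in these data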
Ga16 nonsel ag: nonselective calcium mobilization agonists, CHO-Ga16 cells, counter-screen for hTAAR1 agonist project, cell-based, fluorescence, CHO-Ga16 parental line; shares compounds with TAAR1 ag; Fluo-8 calcium fluorescence; normalized to maximal ATP response, DMSO zero; activation, % at 3 µM; 2,400 tested, 50% active; AID 651787, 2012;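 active = activation above the run cutoff, the mean activation over all tested wells plus 3 SD, cut at about 12% in these data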
TAAR1 desens: TAAR1 desensitization by agonist hits, confirmation, counter-screen for TAAR1 agonist project, cell-based, fluorescence, tachyphylaxis | shares compounds with TAAR1 ag | CHO RD-HGA16 hTAAR1, Fluo-8 calcium, beta-PEA response inhibition | inhibition, % at 3 µM | 2,400 tested, 46% active;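 active = inhibition above the run cutoff, the mean inhibition of all test compounds plus 3 SD, cut at about 49% in these data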;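 also: beta-PEA stimulus applied at its EC80; loss of beta-PEA calcium signal after compound pretreatment read as receptor desensitization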
Ga16 antag count: inhibition of ATP-evoked calcium response in CHO-Ga16 cells, counter-screen for TAAR1 agonist project, cell-based, fluorescence. shares compounds with TAAR1 ag. CHO-Ga16 ATP-induced calcium, Fluo-8 fluorescence. 2,400 tested, 39% active. inhibition, % at 3 µM;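 active = inhibition above the plate's mean compound inhibition plus 3 SD, computed per plate, cut at about 22% in these data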
Numbers stand for hits; – = inactive; · = not tested or not shown. Hits are enriched below; roughly 4.6% of the tested compounds scored in any of these assays.

SMILES	GPR7 antagonist	TAAR1 antagonist	OX1R antag-1	CHO parental Ca	OX1R antag-2	TAAR1 ag	TAAR1 ag conf	Ga16 nonsel ag	TAAR1 desens	Ga16 antag count
CCOC(=O)[C@]12CCC=C1N(CCC1=CCCCC1)C(=O)[C@H](CC(=O)NCCc1ccccc1OC)C2	·	·	·	·	·	·	·	–	·	–
CCOC(=O)c1cc(-c2ccccc2)n(CCC(=O)O)c1C	–	–	–	–	–	–	·	·	·	·
CCOC(=O)[C@]12CCCC=C1N(Cc1ccco1)C(=O)[C@H](CC(=O)N1CCCCC1)C2	·	–	·	·	·	–	·	·	·	·
O=C(O)CCCC(=O)Nc1nc(-c2ccc(F)cc2)cs1	–	–	–	–	–	–	·	·	·	·
COc1ccc2c(c1)c(C(=O)CN1CCc3ccccc3C1)c(C)n2C	–	–	–	–	–	69.0	86.0	–	–	–
COC(=O)c1sc(NC(=S)NC(=O)c2ccccc2C)nc1C	–	–	–	–	–	43.1	82.7	54.0	61.2	33.8
Cc1cc(C(=O)CCl)c(C)n1CCc1ccccc1	–	–	–	–	–	64.5	71.4	–	65.7	–
C=CCNc1nc(C(F)(F)F)nc2c1nnn2Cc1ccccc1Cl	–	–	–	–	–	49.9	54.2	35.2	–	–
O=C1C(Nc2ccccc2)=C/C(=N/S(=O)(=O)c2cccs2)c2ccccc21	–	·	–	–	–	·	·	·	·	·
CCOCc1nnc(NC(=O)C2c3ccccc3Oc3ccccc32)s1	–	–	–	–	–	77	91	54	49	37
COC(=O)C1(C(=O)OC)C[C@H](c2cccs2)N(Cc2ccccc2OC)[C@@H]1c1ccc(F)cc1	·	–	·	·	·	–	·	·	·	·
O=c1c2ccccc2nnn1CSc1ccccc1F	–	–	–	–	–	60	–	–	–	–
Cc1cc(=O)[nH]c(Nc2cccc(F)c2)n1	–	–	–	–	–	51	81	–	–	–
O=C(CNC(=O)c1cccc(F)c1)N/N=C/C=C/c1ccccc1	–	·	–	–	–	·	·	–	·	–
COc1ccc(/C=C/c2cccc[n+]2C)c(O)c1	–	–	–	–	–	–	·	·	·	·
C[C@H](CO)N1C[C@H](C)[C@@H](CN(C)C(=O)CN2CCOCC2)Oc2cc(Br)ccc2S1(=O)=O	·	–	·	·	·	–	·	·	·	·
COc1ccc2cc(CN(CCc3ccccc3)Cc3nnnn3CC3CCCO3)c(=O)[nH]c2c1 (configuration not stated)	–	56.9	–	–	–	92.3	77.6	–	75.1	–
O=C(Nc1n[nH]c(=S)s1)c1ccc2ccccc2c1	–	–	–	–	–	57	42	20	–	–
COc1ccc(N=Cc2sc(O)c3ccccc23)cc1	–	64	67	46	–	84	46	72	53	69
Cc1cc2occ(CC(=O)N(C)CC(=O)Nc3ccccc3C(F)(F)F)c2cc1C	·	–	–	–	–	–	·	·	·	·
C/C(=N\Nc1cc(C)nc(-c2ccccc2O)n1)c1ccccc1	–	–	–	–	–	–	·	·	·	·
COc1ccccc1S(=O)(=O)n1cc(Cc2ccccc2)c(N)n1	–	–	–	–	–	–	·	·	·	·
NNC(=O)c1ccc(COc2ccc3ccccc3c2)cc1	–	–	–	–	–	72	93	51	49	23
CC(C)Cn1c(N)c(C(=O)COC(=O)c2ccccc2Cl)c(=O)n(C)c1=O	–	–	–	–	–	–	·	·	·	·
CCOC(=O)N(C)c1c(CC)nc2c(OCc3ccc(Cl)cc3Cl)cccn12	·	–	·	·	·	–	·	·	·	·
SMILES	GPR7 antagonist	TAAR1 antagonist	OX1R antag-1	CHO parental Ca	OX1R antag-2	TAAR1 ag	TAAR1 ag conf	Ga16 nonsel ag	TAAR1 desens	Ga16 antag count
O=C(CSC1=NS(=O)(=O)c2ccccc2N1)NCCc1ccccc1	·	71.2	–	–	–	88.9	89.2	–	74.9	–
COc1cc(/C=C2/C(=O)c3cccc([N+](=O)[O-])c3C2=O)c(Br)cc1O	–	–	–	–	–	49.9	–	27.9	–	45.7
Cc1ccc(NC(=S)N2CCc3[nH]c4ccccc4c3C2)cc1	–	64	–	–	–	69	49	–	–	–
O=C(Nc1ccc(OCc2ccccc2)cc1)c1cccnc1	–	57	–	–	–	88	94	30	75	26
CC(=O)N1CN(C2CC(C)(C)NC(C)(C)C2)Cc2c1sc1c2CCCC1	–	–	–	–	–	–	·	·	·	·
CC(C)(C)[C@H]1C=C(C(=O)N2CCN(Cc3ccc4c(c3)OCO4)CC2)O[C@@H](OCc2ccc(CO)cc2)C1	–	–	–	–	–	–	·	·	·	·
CCOC(=O)c1c(C)[nH]c(C(=O)COC(=O)c2cnccn2)c1C	·	–	–	–	–	74	–	–	–	–
Cc1ccc(C(=O)Nc2nnc(COCCO)s2)cc1	·	–	·	·	·	–	·	·	·	·
O=S1(=O)N[C@H](Cc2ccccc2)COc2cccc(N3CCSCC3)c21	·	–	·	·	·	–	·	·	·	·
Cc1ccc(OP(=O)(Nc2c(C)n(C)n(-c3ccccc3)c2=O)Oc2ccc(C)cc2)cc1	–	–	–	–	–	50.3	–	–	–	–
Cc1cc2c(cc1C)-n1nnnc1C(N(C)CCc1ccccc1)C(=O)N2 (configuration not stated)	·	–	·	·	·	54.3	65.1	–	–	–
N#C/C(=C\c1cccs1)C(=O)c1ccccc1Cl	–	54	–	–	–	59	53	33	72	59
Cc1nc2ccc(NC(=O)C3CCN(S(=O)(=O)c4cccs4)CC3)cc2s1	–	–	–	–	–	41.3	–	11.9	–	–
NC(=O)CC(NC(=O)Cc1ccc(Cl)cc1)c1ccc(NCCc2ccccc2F)c([N+](=O)[O-])c1 (configuration not stated)	·	·	–	–	–	·	·	–	·	–
